What was measured:
[1] = Cytotoxicity against human HSB2 cells after 7 days by Cell-Titer Glo assay; format: cell-based, CCRF-HSB-2
Outline: (§1)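 Uninfected Akata, BCBL1, HSB-2 or MOLT-3 cells incubated with compound for seven days under the matching antiviral-assay conditions. CellTiter-Glo added and luminescence read. CC50 is the concentration reducing cell number by 50%.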

[2] = Cytotoxicity against human BCBL1 cells after 7 days by Cell-Titer Glo assay; format: cell-based; outline: as §1
Human alphaherpesvirus 3 = test: Antiviral activity against VZV infected in human HFF cells assessed as reduction in cytopathic effect after 7 days by crystal violet staining; format: functional, organism-based; details: Human alphaherpesvirus 3, HFF, 168 h
Human alphaherpesvirus 1 = test: Antiviral activity against HSV-1 infected in human HFF cells assessed as reduction in cytopathic effect after 3 days by crystal violet staining; format: functional, organism-based; details: Human alphaherpesvirus 1, HFF, 72 h
Outline: (§2)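 Compound diluted over HFF monolayers, then HSV-1 (E-377) or HSV-2 (MS) added at MOI about 0.01 PFU/cell. Held 3 days in humidified 5% CO2. Stained 4 h with 0.1% crystal violet in formalin, rinsed, dried 24 h, and absorbance read at 595 nm. EC50 is 50% CPE reduction. Duplicate wells.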

Human betaherpesvirus 5 = test: Antiviral activity against HCMV infected in human HFF cells assessed as reduction in cytopathic effect after 8 days by plaque reduction assay; format: functional, organism-based; details: Human betaherpesvirus 5, HFF, 192 h
Outline: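 HFF monolayers seeded 2 days ahead and infected with AD169 at about 30 plaques per well, with 1 h adsorption. Compound was then added in MEM with 2% FBS, L-glutamine, penicillin, gentamycin and pooled human gamma globulin. After 8 days, neutral red stain and plaque counts by stereomicroscope. EC50 interpolated. Duplicate wells.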

[3] = Cytotoxicity against human Akata cells after 7 days by Cell-Titer Glo assay; format: cell-based; outline: as §1
[4] = Antiviral activity against HHV-6B infected in human Molt3 cells assessed as reduction in viral DNA after 7 days by hybridization assay; format: functional, cell-based, Human herpesvirus 6B; details: Human betaherpesvirus 6B, MOLT-3, 168 h
Outline: (§3)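 Compound serially diluted in medium. Uninfected HSB-2 cells were infected with HHV-6A (GS)-infected HSB-2 cells, and Molt-3 cells with HHV-6B (Z29)-infected Molt-3 cells. Incubation 7 days at 37 °C. Lysis in 4.5 M NaCl/1.2 M NaOH, then transfer to nylon membrane. Viral DNA quantified by digoxigenin-probe hybridization and EC50 calculated. Duplicate wells.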

Human gammaherpesvirus 4 = test: Antiviral activity against EBV Akata infected in human Akata cells assessed as reduction in viral DNA after 72 hrs by hybridization assay; format: functional, organism-based; details: human gammaherpesvirus 4, Akata
Outline: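 Akata cells kept in RPMI 1640 with 10% FBS, L-glutamine, penicillin and gentamicin. Latent infection was switched to productive by adding goat anti-human IgG, and cells were seeded into compound dilutions made in growth medium. After 72 h the DNA was denatured and blotted onto nylon membrane. Viral DNA was measured with a digoxigenin-labeled probe plus anti-hapten antibody. EC50 is the concentration halving viral DNA. Duplicate wells.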

Human alphaherpesvirus 2 = test: Antiviral activity against HSV-2 infected in human HFF cells assessed as reduction in cytopathic effect after 3 days by crystal violet staining; format: functional, organism-based; details: Human alphaherpesvirus 2, HFF, 72 h; outline: as §2
[5] = Cytotoxicity against human HFF cells after 3 to 8 days by crystal voilet staining; format: cell-based
Outline: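 Uninfected HFF cells exposed to the same concentrations as in the CPE assays (3 days for HSV, 7 for VZV, […]). Stained with crystal violet. CC50 is the concentration reducing cell number by 50%. Duplicate wells.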

[6] = Antiviral activity against HHV-6A infected in human HSB2 cells assessed as reduction in viral DNA after 7 days by hybridization assay; format: functional, cell-based, Human herpesvirus 6A; details: Human betaherpesvirus 6A, HSB2, 168 h; outline: as §3
Human gammaherpesvirus 8 = test: Antiviral activity against HHV-8 infected in human BCBL1 cells assessed as reduction in viral DNA after 7 days by qPCR analysis; format: functional, organism-based; details: Human gammaherpesvirus 8, BCBL1, 168 h
Outline: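 BCBL1 cells kept in RPMI 1640 with 10% FBS, penicillin, gentamycin and L-glutamine. Lytic infection induced with phorbol 12-myristate 13-acetate, then cells added to triplicate compound dilutions. Incubation 7 days at 37 °C in humidified CO2. EC50 is the concentration halving viral DNA accumulation.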

[7] = Cytotoxicity against human MOLT3 cells after 7 days by Cell-Titer Glo assay; format: cell-based, MOLT-3; outline: as §1

| Structure (SMILES) | CC50 at 168 h [1] [µM] | CC50 at 168 h [2] [µM] | IC50 (Human alphaherpesvirus 3) [µM] | IC50 (Human alphaherpesvirus 1) [µM] | IC50 (Human betaherpesvirus 5) [µM] | CC50 at 168 h [3] [µM] | IC50 [4] [µM] | IC50 (Human gammaherpesvirus 4) [µM] | IC50 (Human alphaherpesvirus 2) [µM] | CC50 [5] [µM] | IC50 [6] [µM] | IC50 (Human gammaherpesvirus 8) [µM] | CC50 at 168 h [7] [µM] |
| --- | --- | --- | --- | --- | --- | --- | --- | --- | --- | --- | --- | --- | --- |
| Nc1nc(NC2CC2)c2ncn(/C=C3/CC3(CO)CO)c2n1 | > 20 | 71.5 | > 60 | > 60 | 24 | > 20 | > 20 | > 20 | > 60 | > 300 | > 20 | 71 | > 20 |
| CNc1nc(N)nc2c1ncn2/C=C1/CC1(CO)CO | > 20 | 67 | > 300 | > 300 | > 300 | > 24 | > 20 | > 24 | > 300 | 265 | > 20 | 62 | > 20 |
| CCCNc1nc(N)nc2c1ncn2/C=C1/CC1(CO)CO | > 20 | > 20 | > 300 | > 300 | > 300 | > 24 | – | > 24 | > 300 | > 300 | > 20 | > 20 | – |
| CC(C)Nc1nc(N)nc2c1ncn2/C=C1/CC1(CO)CO | > 20 | > 20 | > 300 | > 300 | 160 | > 24 | – | > 24 | > 300 | > 300 | > 20 | > 20 | – |
| CCCCNc1nc(N)nc2c1ncn2/C=C1/CC1(CO)CO | > 20 | > 20 | > 300 | > 300 | > 60 | > 24 | > 20 | > 24 | > 300 | > 300 | > 20 | > 20 | > 20 |
| CC(C)CNc1nc(N)nc2c1ncn2/C=C1/CC1(CO)CO | > 20 | > 20 | > 300 | > 300 | > 300 | > 24 | – | > 24 | > 300 | > 300 | > 20 | > 20 | – |
| Nc1nc(NC2CCCC2)c2ncn(/C=C3/CC3(CO)CO)c2n1 | > 20 | 71.7 | > 60 | > 60 | > 60 | > 20 | > 20 | > 20 | > 60 | > 300 | > 20 | 63 | > 20 |
| Nc1nc(NC2CCCCC2)c2ncn(/C=C3/CC3(CO)CO)c2n1 | > 20 | > 20 | > 300 | > 300 | > 300 | > 24 | – | > 24 | > 300 | > 300 | > 20 | > 20 | – |
| Nc1nc(NCc2ccccc2)c2ncn(/C=C3/CC3(CO)CO)c2n1 | > 20 | 19.9 | > 60 | > 300 | > 60 | > 24 | > 20 | > 24 | > 300 | > 300 | > 20 | – | > 20 |
| CN(C)c1nc(N)nc2c1ncn2/C=C1/CC1(CO)CO | > 20 | > 20 | 180 | > 300 | > 300 | > 24 | – | > 24 | > 300 | > 300 | > 20 | > 20 | – |
| Nc1nc(N2CCCC2)c2ncn(/C=C3/CC3(CO)CO)c2n1 | > 20 | > 20 | > 300 | > 300 | > 300 | > 24 | – | > 24 | > 300 | > 300 | > 20 | > 20 | – |

Reference: ChEMBL document CHEMBL2034823, “Synthesis and antiviral activity of certain second generation methylenecyclopropane nucleosides” (Bioorg Med Chem, 2012)
